Data set [1] has as its target T1, Lysophosphatidic acid receptor 1 (Homo sapiens, UniProt Q92633). The data set is described as follows: Agonist activity at LPA1 receptor (unknown origin) stably expressed in rat RH7777 cells assessed as increase in intracellular calcium level at 10 uM by Fluo-4 NW dye based fluorescence assay. Type of data set: functional, cell-based. Put shortly:
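LPA1-stably transfected RH7777 hepatoma cells on poly-D-lysine, 50000 cells/well, cultured overnight. Loaded with Fluo-4 NW plus […] for 30 min at 37°C, then 30 min at rt. Compound added at 120 s of a 240 s read (ex 494/em 525 nm). Response taken as maximum minus baseline, relative to the 10 μM LPA control; ionomycin 10 μM also included. Run in triplicate.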
For orientation: A change in cytosolic calcium serves as a functional read-out for many receptors and channels.

The target in data set [2] is T1, Lysophosphatidic acid receptor 1. Briefly: Agonist activity at recombinant human full-length LPA1 receptor expressed in dhfr- deficient CHO cells assessed as increase in intracellular calcium flux measured for 1 min by fluo-3AM dye based FLIPR assay. The class given is functional, cell-based.
Data set [3] concerns the target Lysophosphatidic acid receptor 1 (Rattus norvegicus) (UniProt P61794). Briefly: Induction of LPA1 receptor desensitization in Wistar rat DRG neurons assessed as reduction in neuronal activity at 10 uM treated for 15 secs twice with 4 mins interval in presence of capsazepine by microelectrode Array. Put shortly:
(§1)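 Neonatal Wistar rat DRG neurons, cultured 48 h on poly-L-lysine/laminin-coated 60-electrode MEA chips. Compound perfused at 10 μM final for 15 s at 2 mL/min. Extracellular activity recorded at 25 kHz; output is mean spike frequency.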

Data set [4] shares this target. The data set is described as follows: Agonist activity at LPA1 receptors in Wistar rat DRG neurons assessed as increase in neuronal activity at 10 uM incubated for 15 secs in presence of capsazepine by Microelectrode Array. Put shortly: as §1
For data set [5] the target is unchanged. The data set is described as follows: Induction of LPA1 receptor desensitization in Wistar rat DRG neurons assessed as reduction in neuronal activity at 10 uM treated for 15 secs twice with 4 mins interval in presence of capsaicin by microelectrode Array. The method, boiled down: as §1
The target of data set [6] is T1, Lysophosphatidic acid receptor 1. The data set is described as follows: Binding affinity to LPA1 receptor (unknown origin) by cell-based backscattering interferometry.
Data set [7] has as its target Lysophosphatidic acid receptor 1 (Rattus norvegicus) (UniProt P61794). The data set is described as follows: Agonist activity at LPA1 receptors in Wistar rat DRG neurons assessed as increase in neuronal activity at 10 uM incubated for 15 secs in presence of capsaicin by Microelectrode Array. The method, boiled down:
as §1

In data set [8] the target is T1, Lysophosphatidic acid receptor 1. The data set is described as follows: Agonist activity at LPA1 receptor (unknown origin) stably expressed in rat RH7777 cells assessed as increase in intracellular calcium level by Fluo-4 NW dye based fluorescence assay. The class given is functional, cell-based.
The target of data set [9] is Lysophosphatidic acid receptor 1 (Rattus norvegicus) (UniProt P61794). Briefly: Induction of LPA1 receptor desensitization in Wistar rat DRG neurons assessed as reduction in calcium influx at 10 uM treated twice after 10 secs in presence of capsaicin by Fluo-4 NW dye based inverted microscopic method. Type of data set: functional. The method, boiled down:
(§2)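 DRG neurons from 3–5-day-old Wistar rats were collagenase-digested and cultured 48 h with NGF. Cells loaded with 5 μM Fluo-4AM and 0.02% pluronic in HEPES-buffered HBSS pH 7.4 for 1 h at 37°C, then perfused at rt. Compound given at 10 μM final (from 10 mM DMSO stock) as 10 s pulses. Capsaicin and 40 mM KCl (10 s, viability) also applied. Signal is peak minus baseline fluorescence; a response is >20% over baseline.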

For data set [10] the target is unchanged. The data set is described as follows: Agonist activity at LPA1 receptors in Wistar rat DRG neurons assessed as increase in calcium influx at 10 uM measured after 10 secs in presence of capsaicin by Fluo-4 NW dye based inverted microscopic method. Type of data set: functional. The method, boiled down:
as §2

A short description of data set [11]: Stability of the compound in PBS at pH 7.4 assessed as parent compound remaining incubated up to 8 hrs by HPLC-MS. Type of data set: physicochemical. Conditions: read-out: Stability. The method, boiled down: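 Compound from a 25 mM DMSO stock was diluted into PBS pH 7.4 and kept at rt. Parent compound remaining at each time point was measured by HPLC-MS in SIM mode, with peak area normalised to an internal standard.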

Data set [12] can be described thus: Stability of the compound in culture medium assessed as parent compound remaining incubated for up to 8 hrs by HPLC-MS. The class given is physicochemical. Conditions: read-out: Stability. Put shortly: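 Compound from a 50 mM DMSO stock was added to culture medium pre-warmed to 37°C and incubated at 37°C. Aliquots were quenched in cold acetonitrile, iced 10 min and centrifuged. Supernatants were analysed by HPLC-MS in SIM mode, with peak area normalised to an internal standard.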

Data set [13] addresses Lysophosphatidic acid receptor 1 (Rattus norvegicus) (UniProt P61794). The data set is described as follows: Agonist activity at LPA1 receptors in Wistar rat DRG neurons assessed as increase in calcium influx at 500 nM measured after 10 secs in presence of capsaicin by Fluo-4 NW dye based inverted microscopic method. The class given is functional.

The structures appear in SMILES notation. Activity calls are given as the source filed them. No cut-off for these calls is given here. A value given as a limit tells only on which side of the number the result lay.

Results on 25 molecules are retold here after ChEMBL document CHEMBL4610001 (J Med Chem, 2020).

Chain of Lysophosphatidic acid receptor 1 (Rattus norvegicus) (P61794 whole entry, the tested form may be a part): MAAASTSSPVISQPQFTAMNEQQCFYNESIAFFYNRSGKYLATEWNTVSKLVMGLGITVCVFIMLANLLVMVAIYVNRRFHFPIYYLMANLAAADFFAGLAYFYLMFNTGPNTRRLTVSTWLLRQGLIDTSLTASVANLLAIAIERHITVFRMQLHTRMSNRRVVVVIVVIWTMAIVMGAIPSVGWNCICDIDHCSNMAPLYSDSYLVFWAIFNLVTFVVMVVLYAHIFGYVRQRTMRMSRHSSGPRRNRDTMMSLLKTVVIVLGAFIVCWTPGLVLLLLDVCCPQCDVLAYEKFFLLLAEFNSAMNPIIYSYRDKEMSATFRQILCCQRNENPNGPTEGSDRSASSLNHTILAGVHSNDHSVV
T1 sequence (Q92633 whole entry): as the sequence (P61794 whole entry, the tested form may be a part) above, with A4I, S8I, Q22P, Y40H, V61I, D193E, H194N, V269I, N331S, N335T counted along it

As to `O=C(CCCCCCCCCc1ccccc1)OC[C@@H]1CC(F)(C(=O)O)C(=O)O1` (stereo partly drawn), the result in data set [1] was inactive. Still for that read-out and setting: then `O=C(CCCCCCCCCCc1ccccc1)O[C@H](CBr)COP(=O)(O)O`, with “inactive”; and `CCCCCCCC/C=C\CCCCCCCC(=O)OCCCC(F)(C(=O)O)C(=O)O`, with “inactive”; and `CCCCCC/C=C\CCCCCCCC(=O)O[C@H](CBr)COP(=O)(O)O`, with “inactive”. As to `CCCCCCCCCC/C=C\CCCCCCCC(=O)OC[C@@H](O)COP(=O)(O)O`, in data set [1], the result was inactive.

Regarding `CCCCCCCC/C=C\CCCCCCCC(=O)NC[C@H](CC(F)(C(=O)O)C(=O)O)OC`, the result in data set [1] was inactive. The same measure, in the same setting: next, `CCCCCCCC/C=C\CCCCCCCC(=O)OCCCC(C(=O)O)C(=O)O`: “inactive”; `CCCCCCCC/C=C\CCCCCCCC(=O)OC[C@@H](O)Cc1nnn[nH]1`: “inactive”. As to `CC1CCC2(C)c3[nH]c4ccccc4c3CCN2C1` (stereo not drawn), in data set [2], the EC50 was 3.6 µM. As for `O=C(CCCCCCCCc1ccccc1)O[C@H](CBr)COP(=O)(O)O`, in data set [1], the outcome was inactive. On the same count and under the same terms, then `CCCCCC/C=C\CCCCCCCC(=O)OC[C@@H]1C[C@@](F)(C(=O)O)C(=O)O1`, with “inactive”; and `O=C(CCCCCCc1ccc(-c2ccccc2)cc1)OC[C@@H](O)COP(=O)(O)O`, with “inactive”. Same read-out and setting: next, `CCCCCCCC/C=C\CCCCCCCC(=O)OC[C@@H](O)COCC(=O)O`: “inactive”. In the case of `CCCCCCCC/C=C\CCCCCCCC(=O)OC[C@@H](O)COP(=O)(O)O` [LYSOPHOSPHATIDIC ACID], the result in data set [3], in [4], in data set [5], in data set [7], in data set [9] and in data set [10] was Active. For the same molecule, binding in [6] was characterised by a dissociation constant (Kd) of 0.0056 µM. Also, in data set [8], the 50% effective concentration (EC50) was 0.83 µM.

As for `CCCCCC/C=C\CCCCCCCC(=O)OC[C@@H]1C[C@](F)(C(=O)O)C(=O)O1`, the outcome in [1] was inactive. For `CCCCCCCC/C=C\CCCCCCCC(=O)O[C@H](CBr)COP(=O)(O)O`, in data set [8], the EC50 was determined as 3.2 µM. Turning to `O=C(CCCCCCCCCCCCCCc1ccccc1)OC[C@@H](O)COP(=O)(O)O`, in data set [1], the outcome was inactive.

On to `O=C(CCCCCCCCCCCCc1ccc(-c2ccccc2)cc1)OC[C@@H](O)COP(=O)(O)O`, for which the EC50 in [8] worked out at 19 µM. Regarding `CCCCCCCC/C=C\CCCCCCCC(=O)OC[C@@H](O)COc1ccc(B(O)O)cc1`, the outcome in data set [1] was inactive. As to `CCCCCCCC/C=C\CCCCCCCC(=O)OC[C@@H]1CC(C(=O)O)C(=O)O1` (stereo partly drawn), the outcome in [1] was inactive.

As to `CO[C@H](COC(=O)CCCCCCCCCc1ccccc1)CC(F)(C(=O)O)C(=O)O`, the result in [1] was inactive. Regarding `O=C(CCCCCCCc1ccccc1)OC[C@@H](O)COP(=O)(O)O`, the result in [1] was inactive. Same read-out and setting: then `O=C(CCCCCCc1ccccc1)OC[C@@H](O)COP(=O)(O)O`, with “inactive”.

Consider `O=C(CCCCCCCCCc1ccccc1)O[C@H](CBr)COP(=O)(O)O`, for which the remaining at 8 h in data set [11] and in data set [12] was greater than 85% each time. With `COc1cc(CNC(=O)CCCC/C=C/C(C)C)ccc1O`, the outcome in data set [13] was Active.

The EC50 is the concentration at which the effect is half-maximal. Broadly, the Kd is the equilibrium constant for the complex coming apart. A high value points to a looser complex.
